Experimental data published in ChEMBL document CHEMBL4814057, “4-4-(Anilinomethyl)-3-[4-(trifluoromethyl)phenyl]-1H-pyrazol-1-ylbenzoic acid derivatives as potent anti-gram-positive bacterial agents” (Eur J Med Chem, 2021).
≈ marks a conversion by molar mass, not a printed value. Calls of active or inactive are those of the source. The calls are words filed in the database; no cut-off is given here.

Tests used:
Enterococcus faecalis [1] = test: Antibiofilm activity against Enterococcus faecalis ATCC 29212 assessed as inhibition of biofilm formation at 2 times MIC after 24 hrs by crystal violet staining based assay relative to control; type: functional; set-up: scale not given: the % may be the effect or the level left
In short: (§1)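 Overnight culture brought to 0.5 McFarland in PBS, diluted 1:100 in CAMHB with 1% glucose. Inhibition: cells plus compound (in DMSO) at 2x, 1x, 0.5xMIC, 24 h at 35 °C, triplicate. Destruction: 24 h biofilm grown without drug, washed, fresh medium with compound, further 24 h. Then washed, dried, 0.1% crystal violet, solubilized in 33% acetic acid, OD 620 nm. Controls are DMSO-only and broth-only wells.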

[2] = Selectivity index, ratio of IC50 for cytotoxicity against human HEK-293T cells to MIC of antimicrobial activity against methicillin-susceptible Staphylococcus aureus ATCC 25923; type: toxicity, cell-based; details: read-out: Selectivity Index
Staphylococcus aureus [3] = test: Antibacterial activity against methicillin resistant Staphylococcus aureus ATCC 700699 persisters assessed as reduction in viability at 4 times MIC measured within 4 hrs by colony counting method; type: functional; details: time hrs <=4
In short: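 Stationary-phase S. aureus from overnight CAMHB culture (35 °C, 200 rpm), washed thrice in PBS, diluted to ~5 × 10^8 CFU/ml. Incubated with antibiotic at 35 °C, 200 rpm. Aliquots taken at set times, washed, serially diluted in PBS, drop-plated (6 × 6) on TSA with 5% sheep blood. Colonies counted after 18–20 h at 35 °C. Triplicates.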

[4] = test system: Staphylococcus epidermidis; test: Antimicrobial activity against methicillin-resistant Staphylococcus epidermidis ATCC 700296 assessed as bacterial growth inhibitions by CLSI protocol based microdilution method; type: functional
Staphylococcus aureus [5] = test: Antibiofilm activity against Staphylococcus aureus ATCC 25923 assessed as destruction of biofilm formation at 1 times MIC after 24 hrs by crystal violet staining based assay relative to control; type: functional; in short: as §1
[6] = Toxicity in CD1 mouse assessed as effect on alanine transferase level at 50 mg/kg, ip administered as single dose measured after 24 hrs; type: organism-based; details: in vivo
In short: (§2)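 Male CD-1 mice, 8 weeks, 32–37 g, n = 10 per dose. Single IP injection at 5, 20 or 50 mg/kg in 0.9% saline, filter-sterilized; saline vehicle group. Blood taken by cardiac puncture 24 h later. 14 plasma markers measured on a chemistry panel, reported as mean ± SE. Toxicity judged by significance versus controls, normal ranges, dose-dependence and consistency across organ markers.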

Enterococcus faecalis [7] = test: Antimicrobial activity against vancomycin-susceptible Enterococcus faecalis ATCC 29212 assessed as bacterial growth inhibitions by CLSI protocol based microdilution method
Staphylococcus aureus [8] = test: Inhibition of RNA synthesis in Staphylococcus aureus ATCC 29213 at 0.25 times MIC measured by liquid scintillation counter; type: functional
In short: (§3)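 Early-exponential cells in CAMHB added to drug (40x stock) in triplicate, with a no-drug control. After 30 min pre-incubation at room temperature, [3H]thymidine 3.0 µCi/tube (DNA) or [3H]uridine 0.5 µCi/tube (RNA) added for 30 min at room temperature. Stopped with cold TCA, precipitate filtered and washed, then scintillation counted.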

Staphylococcus aureus [9] = test: Antimicrobial activity against Staphylococcus aureus ATCC 29213 assessed as inhibition of cell wall synthesis at 2 times MIC measured by liquid scintillation counter; type: functional
In short: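 Early-exponential cells resuspended in M9 minimal medium, drug (40x stock) in triplicate, 30 min pre-incubation at 37 °C. [14C]N-acetylglucosamine 0.4 µCi/reaction for 45 min at 37 °C. Stopped with 8% SDS, heated 95 °C 30 min, spotted on nitrocellulose, washed with 0.1% SDS, then scintillation counted.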

Staphylococcus aureus [10] = test: Inhibition of lipid synthesis in Staphylococcus aureus ATCC 29213 at 4 times MIC measured by liquid scintillation counter; type: functional
In short: (§4)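 Early-exponential cells in CAMHBII with drug in triplicate. Lipids extracted with chloroform/water, centrifuged, organic phase dried, then scintillation counted.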

Enterococcus faecalis [11] = test: Antibiofilm activity against Enterococcus faecalis ATCC 29212 assessed as inhibition of biofilm formation at 0.5 times MIC after 24 hrs by crystal violet staining based assay relative to control
Staphylococcus aureus [12] = test: Antibacterial activity against vancomycin-intermediate susceptible Staphylococcus aureus ATCC 25923 assessed as bacterial growth inhibition by measuring fold increase in MIC between 14 passages by broth dilution method; type: functional
Staphylococcus aureus [13] = test: Inhibition of lipid synthesis in Staphylococcus aureus ATCC 29213 at 0.25 times MIC measured by liquid scintillation counter; type: functional; in short: as §4
[14] = Toxicity in CD1 mouse assessed as effect on sodium level at 50 mg/kg, ip administered as single dose measured after 24 hrs; type: organism-based; details: in vivo; in short: as §2
Enterococcus faecium [15] = test: Antimicrobial activity against vancomycin-resistant Enterococcus faecium clinical isolate 1091720 by CLSI-based broth microdilution assay; type: functional
Staphylococcus aureus [16] = test: Antimicrobial activity against methicillin-resistant Staphylococcus aureus ATCC 33592 assessed as bacterial growth inhibitions by CLSI protocol based microdilution method; type: functional
Enterococcus faecium [17] = test: Antimicrobial activity against vancomycin-resistant Enterococcus faecium clinical isolate 1094112 by CLSI-based broth microdilution assay; type: functional
Enterococcus faecalis [18] = test: Antibacterial activity against vancomycin-intermediate Enterococcus faecalis ATCC 29212 assessed as bacterial growth inhibition by measuring fold increase in MIC after14 passages by broth dilution method; type: functional, organism-based
Staphylococcus aureus [19] = test: Inhibition of RNA synthesis in Staphylococcus aureus ATCC 29213 at 4 times MIC measured by liquid scintillation counter; type: functional; in short: as §3
Enterococcus faecalis [20] = test: Antibiofilm activity against Enterococcus faecalis ATCC 29212 assessed as destruction of biofilm formation at 1 times MIC after 24 hrs by crystal violet staining based assay relative to control; type: functional; in short: as §1
Staphylococcus aureus [21] = test: Antimicrobial activity against methicillin-resistant Staphylococcus aureus ATCC 700699 assessed as bacterial growth inhibitions by CLSI protocol based microdilution method; type: functional
Staphylococcus aureus [22] = test: Antimicrobial activity against methicillin-susceptible Staphylococcus aureus ATCC 25923 assessed as bacterial growth inhibitions by CLSI protocol based microdilution method; type: functional
[23] = Toxicity in CD1 mouse assessed as blood plasma albumin level at 50 mg/kg, ip administered as single dose measured after 24 hrs; type: organism-based; details: in vivo; in short: as §2
[24] = Toxicity in CD1 mouse assessed as effect on phosphorus level at 50 mg/kg, ip administered as single dose measured after 24 hrs; type: organism-based; details: in vivo; in short: as §2
Enterococcus faecium [25] = test: Antimicrobial activity against vancomycin-resistant Enterococcus faecium clinical isolate 1100440 by CLSI-based broth microdilution assay; type: functional
Staphylococcus aureus [26] = test: Bactericidal activity against Staphylococcus aureus ATCC 33591 assessed as reduction bacterial growth at 4X MIC measured after 4 hrs by time-kill kinetic assay; type: functional
In short: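 Log-phase culture diluted to ~5 × 10^6 CFU/ml in warm CAMHB, exposed at 4xMIC, 35 °C. 20 µl samples every 2 h, 10-fold dilutions to 10^-5, 6 × 6 drop plating. CFU/ml counted after 18–24 h at 35 °C; triplicate.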

Staphylococcus aureus [27] = test: Inhibition of protein synthesis in Staphylococcus aureus ATCC 29213 at 4 times MIC measured by liquid scintillation counter; type: functional
[28] = Toxicity in CD1 mouse assessed as effect on total protein level at 50 mg/kg, ip administered as single dose measured after 24 hrs; type: organism-based; details: in vivo; in short: as §2

`O=C(O)c1ccc(-n2cc(CNc3cc(F)cc(C(F)(F)F)c3)c(-c3ccc(C(F)(F)F)cc3)n2)cc1` showed an Activity (Enterococcus faecalis [1]) of 90%, a selectivity ratio [2] of 13 and an Activity (Staphylococcus aureus [3]) of 2 log10CFU/ml. For the same compound, the MIC [4] was 1.56 µg/mL (≈ 2.98 µM), the Activity (Staphylococcus aureus [5]) was 55% and the Activity [6] was “Non-Toxic”. The MIC (Enterococcus faecalis [7]) was 1.56 µg/mL (≈ 2.98 µM), the “inhibition (INH)” value (Staphylococcus aureus [8]) was 15.5% and the “inhibition (INH)” value (Staphylococcus aureus [9]) was 39.5%. For the same compound, the “inhibition (INH)” value (Staphylococcus aureus [10]) was 100%, the inhibition (Enterococcus faecalis [11]) was “Active” and the “fold change (FC)” value (Staphylococcus aureus [12]) was 2. For the same compound, the “inhibition (INH)” value (Staphylococcus aureus [13]) was 20.7%, the Activity [14] was “Non-Toxic” and the MIC (Enterococcus faecium [15]) was 4 µg/mL (≈ 7.64 µM). For the same compound, the MIC (Staphylococcus aureus [16]) was 0.78 µg/mL (≈ 1.49 µM), the MIC (Enterococcus faecium [17]) was 4 µg/mL (≈ 7.64 µM) and the Activity (Enterococcus faecalis [18]) was “inactive”. The “inhibition (INH)” value (Staphylococcus aureus [19]) was 98%, the Activity (Enterococcus faecalis [20]) was 75% and the MIC (Staphylococcus aureus [21]) was 0.78 µg/mL (≈ 1.49 µM). The MIC (Staphylococcus aureus [22]) was 0.39 µg/mL (≈ 0.745 µM), the Activity [23] was “Non-Toxic” and the Activity [24] was “Non-Toxic”. The MIC (Enterococcus faecium [25]) was 4 µg/mL (≈ 7.64 µM), the Activity (Staphylococcus aureus [26]) was 3 log10CFU/ml and the inhibition (Staphylococcus aureus [27]) was 100%. The Activity [28] was “Non-Toxic”.
